Results gathered from unrelated publications.
Compare with care: the assays were run in different laboratories.
Observed: metabolic stability

| Compound | species | matrix | tested at | pH | half-life |
| --- | --- | --- | --- | --- | --- |
| O=C(c1cc(-n2sc3ncccc3c2=O)ccc1Cl)N1CCOCC1 | mouse | liver microsomes |  |  | > 120 min |
| Cc1cnc(Nc2ccc(C(=O)NC3CCN(C(=O)COCCOCCOCC(=O)N4CCC(NC(=O)c5ccc(Nc6ncc(C)c(Nc7ccc(Cl)c(NS(=O)(=O)C(C)(C)C)c7)n6)cc5F)CC4)CC3)c(F)c2)nc1Nc1ccc(Cl)c(NS(=O)(=O)C(C)(C)C)c1 | mouse | liver microsomes |  |  | 33 min |
| CCCCCCCCCCCCCCCCOCCCOP(=O)(O)CO[C@H](C)Cn1cnc2c(N)ncnc21.N | CD-1 mouse | liver microsomes | 3 µM | pH 7.4 | > 120 min |
| O=C(c1ccc(-n2sc3ncccc3c2=O)cc1)N1CCOCC1 | mouse | liver microsomes |  |  | > 120 min |
| C=C1NC(=O)[C@H](C)N(O)C(=O)[C@H]([C@@H](O)C(N)=O)N(C)C(=O)[C@H](C)OC(=O)[C@@H]2C[C@H](C)CN2C1=O | mouse | liver microsomes |  |  | > 120 min |
| Nc1ncnc2c1c(Oc1cc(C(F)(F)F)ccn1)nn2C1CCC(F)(F)CC1 | mouse | liver microsomes | 1 µM |  | ~25 min |
| CN1CCCCC1Cn1cc(C(=O)c2cc([N+](=O)[O-])ccc2I)c2ccccc21 (racemic) | mouse | liver microsomes |  |  | 10.6 min |
| C[C@]12CC[C@H]3[C@@H](CCC4=CC(=O)CC[C@@]43C)[C@@H]1CC[C@@H]2O | mouse | liver microsomes | 1 µM |  | 2.1 min |
| Nc1ncnc2c1c(Oc1cc(Cl)ccn1)nn2C1CCC(F)(F)CC1 | mouse | liver microsomes | 1 µM |  | ~25 min |
| Cc1cc(C)nc(Nc2ncc(C(=O)NCCc3c(C)[nH]c4ccccc34)cn2)c1 | CD-1 mouse | hepatocytes | 1 µM |  | 39 min |
| N=c1c2c(-c3ccccc3)c(-c3ccccc3)n(Cc3ccccc3)c2ncn1[C@H]1CC[C@H](O)CC1 | mouse | liver S9 | 1 µM |  | > 120 min |
| Cc1nc2c(=O)n(C)c(=O)nc-2n(C)n1 | mouse | liver microsomes |  |  | > 186 min |
| C[C@H](Cn1cnc2c(N)ncnc21)OCP(=O)(O)OCCCOCCCCCCCCCCCCCCCC(F)(F)F.N | CD-1 mouse | liver microsomes | 3 µM | pH 7.4 | > 120 min |
